# Assay outcomes: PubChem BioAssay, several laboratories
# ZTA DNA inh: counter-screen for EBNA-1 inhibitors: inhibitors of Epstein-Barr virus ZTA; P03206; ZTA-DNA binding, fluorescence polarization; inhibition, % at 11 µM; 320,000 compounds, 0.15% hits; AID 2234; in the data active means inhibition above about 33%
# Target sequence (P03206 whole entry, looked up): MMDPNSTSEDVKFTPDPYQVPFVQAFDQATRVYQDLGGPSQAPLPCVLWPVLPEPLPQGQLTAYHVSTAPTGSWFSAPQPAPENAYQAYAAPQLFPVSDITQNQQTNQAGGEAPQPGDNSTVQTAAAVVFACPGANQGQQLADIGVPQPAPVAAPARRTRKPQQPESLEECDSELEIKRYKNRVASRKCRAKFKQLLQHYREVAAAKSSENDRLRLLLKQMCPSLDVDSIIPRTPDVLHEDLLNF
# ALR inh: blocks human ALR sulfhydryl oxidase activity; 290,000 compounds, 3.8% hits; P55789; inhibition, % (no concentration beside the values); AID 485317; purified ALR, DTT oxidation, H2O2 HRP-luminol luminescence;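 active means mean replicate inhibition above about 79%, with every replicate also reaching it, limit read from the data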
# Target sequence (P55789 whole entry, looked up): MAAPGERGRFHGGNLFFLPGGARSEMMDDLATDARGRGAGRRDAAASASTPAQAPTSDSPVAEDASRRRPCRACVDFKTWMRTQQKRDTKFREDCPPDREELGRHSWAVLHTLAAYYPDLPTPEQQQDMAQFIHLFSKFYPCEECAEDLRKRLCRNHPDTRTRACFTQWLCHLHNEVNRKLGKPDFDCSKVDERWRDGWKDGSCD
# M18AAP inhibitor: PfM18AAP enzyme inhibition | recombinant PfM18AAP, H-Glu-NHMec fluorogenic cleavage | inhibition, % at 7.35 µM | 290,000 compounds, 1.2% hits | AID 1822;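 active means inhibition above the campaign mean inhibition over all tested compounds plus 3 SD, cut at about 28% in these data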;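 further: 0% = plate median of test compound wells and 100% = 2 mM ZnCl2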
# EBNA-1 inhibitor: blocks EBNA-1 binding to DNA; EBNA-1 DNA binding, fluorescence polarization; inhibition, % at 14.8 µM; 300,000 compounds, 0.34% hits; in the data active means inhibition above about 28%
# HCV NS3 hel inh: blocks Hepatitis C virus NS3 helicase unwinding; NS3 helicase DNA unwinding, Cy5 molecular beacon fluorescence; 290,000 compounds, 0.56% hits; inhibition, % at 10.9 µM;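 active means inhibition above the mean of all tested compounds plus 3 SD, set per campaign, cut at about 35% in these data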;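 further: 0% = DMSO wells and 100% = thioflavine S control wells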
#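 System: NS3 helicase fragment of HCV / Schedule: 1 h at 25 °C / Control set: DMSO alone as 0% and 110 µM thioflavine S as 100% / Reagent: Cy5/quencher beacon DNA duplex and ATP to start / Technique: Cy5 fluorescence / Replication: singlicate / Evaluation: % inhibition of end-to-start signal ratio versus controls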
# HCV core dimer: HCV core protein dimerization inhibition; TR-FRET GST/Flag-core106 dimerization, 1536-well; 300,000 compounds, 0.33% hits; inhibition, % at 5 µM; AID 1899;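 active means inhibition above the mean of all tested compounds plus 3 SD, set per screening campaign, cut at about 45% in these data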
#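 Material: Tagged HCV core106 pair (GST and Flag) | Amount: GST-core106 13.5 nM, Flag-core106 17 nM | Medium: KF-containing HEPES buffer, pH 7.45, DTT, CHAPS, BSA | Reagent: Eu donor and XL665 acceptor anti-tag antibodies | Schedule: 4 h at 22.5 °C | Technique: Time-resolved FRET, ex 340 nm, em 617 and 671 nm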
# NS3 helicase cf: confirmation of Hepatitis C virus NS3 helicase inhibitors; shares compounds with HCV NS3 hel inh; NS3 helicase DNA unwinding, Cy5 molecular beacon fluorescence; inhibition, % at 10.9 µM; 1,600 compounds, 31% hits;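 active means inhibition above the mean of all tested compounds plus 3 SD, cutoff set per campaign, cut at about 36% in these data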
# FID counter trip: displaces DNA intercalator in HCV helicase counter-screen; shares compounds with HCV NS3 hel inh; 1,600 compounds, 4% hits; inhibition, % at 7.9 µM; DNA fluorescent intercalator displacement, fluorescence; in the data active means inhibition above about 37%;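 further: 0% = vehicle and 100% = reference compound; higher means more displacement of ethidium bromide from the DNA hairpin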
# DNA FID DR: counter-screen for HCV NS3 helicase inhibitors: DNA intercalator displacement dose response. shares compounds with HCV NS3 hel inh. fluorescent intercalator displacement from DNA, fluorescence. IC50, µM. 120 tested, under 10 active; call rule not given here
# * marks the source's active call; other numbers are inactive results; ? = inconclusive; nt = no result given. Hits are enriched below; roughly 5.2% of the tested compounds scored in any of these assays.
SMILES,ZTA DNA inh,ALR inh,M18AAP inhibitor,EBNA-1 inhibitor,HCV NS3 hel inh,HCV core dimer,NS3 helicase cf,FID counter trip,others
CCc1c(C)c2cc(Cl)c(O)c(CN3CCCC3)c2oc1=O,nt,31.3,10.8,nt,34.9,nt,nt,nt,
COc1ccc(-c2cc(CCCC(=O)NCCc3ccccc3)no2)cc1,6.2,8.7,4.7,-9.4,-10.3,-5.0,nt,nt,
Cc1cccc(C)c1NC(=O)CNC(=O)c1ccc(NS(=O)(=O)c2ccc3[nH]c(=O)[nH]c3c2)cc1,-4.8,7.1,nt,4.8,nt,-2.9,nt,nt,
N#CC1=C(N)SC(N)=C(C#N)C1CCc1ccccc1,13.9,-33.0,9.3,-0.1,18.8,39.6,nt,nt,
C=CCOc1ccc(Br)cc1/C=C1\NC(=S)N(C(C)=O)C1=O,4.2,nt,25.1,-0.8,39.5*,9.6,3.1,2.9,
O=C(NCc1cnc2ccccn12)C1CCC(=O)N(Cc2ccccc2F)C1 (centres undefined),nt,-4.7,-1.3,nt,4.6,nt,nt,nt,
COc1ccc(OC)c(/C=C/c2ccc3cccc(O)c3n2)c1,-17.0,-0.7,11.8,-10.3,59.9*,-16.4,-10.7,-0.9,
CN(C)c1ccc(N=Cc2nc(-c3ccccc3)oc2O)cc1,4.2,72.9,8.7,3.4,1.5,-52.4,nt,nt,
CCCNC(=O)COC(=O)c1ccc(Cl)c(S(=O)(=O)N2CCCC2)c1,1.7,-1.4,-0.5,-0.5,-5.2,-7.9,nt,nt,
CC(=O)OCCc1[nH]c2ccccc2c1C,-9.5,-17.0,-0.6,3.1,52.4*,-6.8,-16.1,2.4,
COc1cc(/C=N/Nc2ccc(Cl)c(C(=O)O)c2)ccc1OC(=O)c1ccco1,-7.4,42.9,-4.6,-6.5,37.7*,-1.7,65.2*,-11.8,
CC1CC(NC(=O)/C=C/C(=O)O)CC(C)(C)C1 (centres undefined),2.3,-6.5,-10.4,-18.4,-10.4,-1.3,nt,nt,
CC(C)(C)c1ccc2c(c1)OC(C(=O)N/N=C/c1ccc([N+](=O)[O-])o1)CO2 (centres undefined),7.1,-12.8,9.7,-8.3,51.4*,7.2,-16.8,2.0,
O=[N+]([O-])c1ccc(Nc2ccc(F)cc2)cc1,-1.4,-7.8,3.2,8.6,-5.7,-3.0,nt,nt,
COc1ccccc1OCC(=O)N/N=C/C=C/c1ccc([N+](=O)[O-])o1,16.6,nt,7.6,9.2,46.2*,21.9,1.7,-1.3,
CSc1ccc(C2C(C(=O)c3ccco3)=C(O)C(=O)N2c2nnc(SC)s2)cc1 (centres undefined),3.8,98.1*,13.6,3.5,38.8*,27.9,89.1*,4.2,DNA FID DR=>79.4
CN(CC(=O)Nc1cccc(F)c1)C(=O)c1ccccc1Sc1ccccc1C#N,-2.9,-4.6,nt,nt,nt,nt,nt,nt,
O=C(O)c1cc([N+](=O)[O-])cc([N+](=O)[O-])c1N1CCN(c2cccc(C(F)(F)F)c2)CC1,nt,-15.0,9.8,nt,41.7*,nt,54.9*,-16.9,
Cc1csc(NC(=O)CSc2nsc(SCC(=O)Nc3nc(C)cs3)c2C#N)n1,-2.9,70.7,22.2,11.7,-9.2,-1.0,nt,nt,
Cc1ccc(S(=O)(=O)NCCCCCC(=O)NCCc2ccccc2)cc1,-24.9,-4.0,-8.6,-14.9,43.2*,-5.3,-10.9,-27.9,
CCOc1ccc(-n2c(C)cc(/C=C3/C(=N)N4C(=NC3=O)SN=C4S(C)(=O)=O)c2C)cc1,-1.1,97.8*,1.6,5.3,37.9*,29.1,83.7*,-8.9,
COc1ccccc1C(=O)Nc1c(C(=O)N2CCN(C)CC2)oc2ccccc12,-4.2,-13.6,-8.0,5.8,-26.2,-0.2,nt,nt,
COc1ccc(N2C(=O)CSC23C(=O)N2CCCc4cccc3c42)cc1 (centres undefined),3.6,10.0,-5.1,13.9,4.4,1.1,nt,nt,
COc1ccc(C)cc1NC(=O)C1CCN(C(=O)c2ccc(C(C)(C)C)cc2)CC1,7.5,-0.8,1.9,-16.7,-1.3,4.9,nt,nt,
Cc1ccn2c(=O)nc(SCC(=O)Nc3ccc4c(c3)OCO4)nc2c1,4.3,?,nt,1.9,nt,23.7,nt,nt,
SMILES,ZTA DNA inh,ALR inh,M18AAP inhibitor,EBNA-1 inhibitor,HCV NS3 hel inh,HCV core dimer,NS3 helicase cf,FID counter trip,others
Cc1cc(NS(=O)(=O)c2ccc(NC(=O)/C=C/c3c(F)cccc3Cl)cc2)nc(C)n1,7.5,9.1,-2.7,-6.0,36.4*,-0.8,-21.6,-6.2,
CN(Cc1cccnc1)C(=O)c1cc(COc2ccc3c(c2)CCCC3)on1,24.1,5.2,0.0,7.8,-10.3,4.4,nt,nt,
Cc1ccc(F)c(NC(=S)Nc2cccc3ccccc23)c1,-8.6,-22.6,-18.6,-5.9,51.6*,7.7,4.2,6.0,
O=C(CCN1CCN(Cc2ccccc2)CC1)NNC(=O)Nc1cccc([N+](=O)[O-])c1,nt,-15.1,9.7,nt,5.6,nt,nt,nt,
N=C1/C(=C/c2coc3ccccc3c2=O)C(=O)N=C2SC(c3ccco3)=NN12,10.7,42.1,28.6*,3.0,54.3*,-3.6,50.5*,49.8*,
C/C(=N\NC(=O)CN1CCN(Cc2ccccc2)CC1)c1cccs1,-4.4,2.4,-7.7,-6.0,20.0,-2.2,nt,nt,
Cc1ncc(CO)c2c1Oc1nc(-c3ccccc3)nc(SCC(=O)Nc3cccc(O)c3)c1C2,-3.4,-3.4,12.1,-9.5,5.7,31.6,nt,nt,
CN1CCN(C(=O)Nc2cccc(-c3ccccc3)c2)CC1,10.7,-6.4,0.1,1.4,1.8,-2.8,nt,nt,
Cc1cccc(NC(=O)c2ccccc2OCC(=O)N2CCCC2)c1C,-19.0,nt,5.1,-5.9,40.2*,-3.7,8.4,-4.5,
CC(/C=C1\SC(=S)N(NS(=O)(=O)c2ccc(C)cc2)C1=O)=C\c1ccccc1,22.7,4.1,7.5,23.1,42.7*,12.3,85.7*,0.8,
COc1ccc(-n2cccc2/C=C2\C(=N)N3N=C(c4ccco4)SC3=NC2=O)cc1,2.2,2.9,10.2,5.5,42.2*,47.8*,70.6*,-13.9,DNA FID DR=>79.4
CC1=NN(c2ccc(C(=O)O)cc2)C(=O)/C1=C/c1ccc(-c2ccccc2F)o1,-8.1,?,7.1,-1.3,39.2*,9.3,-7.4,2.9,
O=C(O)CCN1C(=O)/C(=C2\C(=O)N(Cc3ccccc3Cl)c3ccccc32)SC1=S,nt,-11.8,1.4,nt,44.0*,nt,90.8*,4.1,DNA FID DR=>79.4
CCn1cc(CNC(=O)c2ccc(Cl)c([N+](=O)[O-])c2)c(C)n1,-0.4,-5.0,5.8,4.1,36.0*,1.8,-13.3,1.2,
Cc1ccc2nc(C(=O)N3CCCC(Nc4ccc(F)cc4)C3)cn2c1 (centres undefined),1.9,29.6,-9.0,10.2,10.2,0.4,nt,nt,
